Experimental findings from ChEMBL document CHEMBL1130878 (Bioorg Med Chem Lett, 1998) are described below.

The target of one test is T1, Endothelin-1 receptor (Rattus norvegicus, UniProt P26684).
T1 sequence (P26684 whole entry): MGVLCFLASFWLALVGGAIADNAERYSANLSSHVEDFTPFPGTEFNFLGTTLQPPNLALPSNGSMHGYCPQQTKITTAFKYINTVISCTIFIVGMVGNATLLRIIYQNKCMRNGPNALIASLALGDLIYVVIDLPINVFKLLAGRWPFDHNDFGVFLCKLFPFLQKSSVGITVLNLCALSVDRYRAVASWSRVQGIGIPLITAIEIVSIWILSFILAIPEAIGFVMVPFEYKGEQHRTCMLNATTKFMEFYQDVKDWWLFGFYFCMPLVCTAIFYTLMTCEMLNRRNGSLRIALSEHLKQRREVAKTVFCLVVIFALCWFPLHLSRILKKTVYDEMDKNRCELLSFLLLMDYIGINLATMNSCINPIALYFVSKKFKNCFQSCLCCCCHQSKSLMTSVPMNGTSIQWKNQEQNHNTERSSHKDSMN
Briefly: In vitro ability to inhibit specific [125I]ET1 binding to rat aorta membranes Endothelin A receptor. It counts as tissue-based.

The target of test [1] is T2, Endothelin receptor type B (Sus scrofa, UniProt P35463).
T2 sequence (P35463 whole entry): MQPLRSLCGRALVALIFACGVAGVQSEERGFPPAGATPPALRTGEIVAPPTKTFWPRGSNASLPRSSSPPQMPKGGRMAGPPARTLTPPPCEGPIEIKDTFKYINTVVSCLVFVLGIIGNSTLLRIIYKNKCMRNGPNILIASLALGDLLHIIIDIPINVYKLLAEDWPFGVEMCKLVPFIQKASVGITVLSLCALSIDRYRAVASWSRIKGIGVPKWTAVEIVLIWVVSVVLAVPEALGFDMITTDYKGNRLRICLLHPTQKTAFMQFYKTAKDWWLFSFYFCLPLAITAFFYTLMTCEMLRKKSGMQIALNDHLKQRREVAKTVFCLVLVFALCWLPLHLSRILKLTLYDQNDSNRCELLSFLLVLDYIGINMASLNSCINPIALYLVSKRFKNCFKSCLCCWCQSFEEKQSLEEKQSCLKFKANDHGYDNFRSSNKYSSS
Nature of the test: In vitro ability to inhibit specific [125I]ET1 binding to porcine kidney (inner medulla) membranes Endothelin B receptor.

For the next test, the species on record is Rattus norvegicus. Briefly: Compound was evaluated for the functional assay performed by obtaining ET-1 concentration-response curves [pA2(ETA)] in isolated rat aortic rings. To be noted: Aorta, read-out: pA2 (converted). Put shortly:
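Functional ETA assay: ET-1 concentration-response curves in isolated rat aortic rings with the endothelium removed. Antagonism is expressed as pA2.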

The species entered for a further test is Oryctolagus cuniculus. Nature of the test: Compound was evaluated for the functional assay performed by obtaining sarafotoxin 6c concentration-response curves [pA2(ETB)] in isolated rabbit jugularis vein.

What is called IC50 is the concentration that gives 50% inhibition. With `COc1ccc(C(=O)/C(Cc2cc(OC)c(OC)c(OC)c2)=C(\C(=O)O)c2ccc3nsnc3c2)c(F)c1`, the half-maximal inhibitory concentration (IC50) at Endothelin-1 receptor stood at 3 nM. That is a single-digit nanomolar value.
`COc1ccc(C(=O)/C(Cc2ccc3c(c2)CCO3)=C(\C(=O)O)c2ccc3nsnc3c2)cc1`: the IC50 on Endothelin-1 receptor turned out to be 3.4 nM; in test [1], 1400 nM.
For `COc1ccc(C(=O)/C(Cc2cc(OC(C)C)c(OC(C)C)c(OC(C)C)c2)=C(\C(=O)O)c2ccc3nsnc3c2)cc1`, the IC50 was 57 nM at Endothelin-1 receptor and 220 nM in test [1].
For `COc1ccc(C(=O)/C(Cc2cc(OC)c(OC)c(OC)c2)=C(\C(=O)O)c2ccc3nsnc3c2)cc1C` the same measures were 1.4 nM and 260 nM.
`COc1cc(C/C(C(=O)c2ccc3c(c2)OCO3)=C(/C(=O)O)c2ccc3nsnc3c2)cc(OC)c1OC`: the IC50 on Endothelin-1 receptor was determined as 6.5 nM; in test [1], 400 nM.
For the compound `COc1ccc(C(=O)/C(Cc2ccc(OC)c(F)c2)=C(\C(=O)O)c2ccc3nsnc3c2)cc1`, the IC50 is 14 nM at Endothelin-1 receptor and 2900 nM in test [1].
In the case of `COc1cccc(C(=O)/C(Cc2cc(OC)c(OC)c(OC)c2)=C(\C(=O)O)c2ccc3nsnc3c2)c1`, the IC50 came to 4.6 nM on Endothelin-1 receptor and 1800 nM in test [1].
Consider `COc1cc(C/C(C(=O)c2ccc(OC(C)C)c(F)c2)=C(/C(=O)O)c2ccc3nsnc3c2)cc(OC)c1OC`, for which the values for the IC50 (at Endothelin-1 receptor; in test [1]) were 65 nM and 290 nM, respectively.
For `COc1cc(C/C(C(=O)c2cc(OC)c(OC)c(OC)c2)=C(/C(=O)O)c2ccc3nsnc3c2)cc(OC)c1OC`, the values for the IC50 (on Endothelin-1 receptor; in test [1]) were 3.7 nM and 340 nM, respectively.
As to `COc1ccc(C/C(C(=O)c2ccc(OC)cc2)=C(/C(=O)O)c2ccc3nsnc3c2)cc1`, the IC50 on Endothelin-1 receptor is 28 nM; in test [1], 1800 nM.
Turning to `COc1ccc(C(=O)/C(Cc2ccccc2OC)=C(\C(=O)O)c2ccc3nsnc3c2)cc1`, the IC50 on Endothelin-1 receptor was 3.4 nM; in test [1], 820 nM.
For `COc1cc(C/C(C(=O)c2ccc(OC(F)F)cc2)=C(/C(=O)O)c2ccc3nsnc3c2)cc(OC)c1OC` the same measures were 160 nM and 1900 nM.
As for `COc1cc(C/C(C(=O)c2ccc(OC(C)C)cc2)=C(/C(=O)O)c2ccc3nsnc3c2)cc(OC)c1OC`, the IC50 on Endothelin-1 receptor is 64 nM; in test [1] it was 550 nM.
For `COc1ccccc1C(=O)/C(Cc1cc(OC)c(OC)c(OC)c1)=C(\C(=O)O)c1ccc2nsnc2c1` the same measures were 16 nM and 4800 nM.
As for `COc1cc(F)ccc1C(=O)/C(Cc1cc(OC)c(OC)c(OC)c1)=C(\C(=O)O)c1ccc2nsnc2c1`, at Endothelin-1 receptor, the IC50 worked out at 12 nM.
On to `COc1ccc(C(=O)/C(Cc2ccccc2)=C(\C(=O)O)c2ccc3nsnc3c2)cc1`, for which the Kb in the test filed under Rattus norvegicus was 25.1 nM. The IC50 stood at 26 nM on Endothelin-1 receptor and 1200 nM in test [1].
For the compound `COc1ccc(C(=O)/C(Cc2cc(OC)c(OC)c(OC)c2)=C(\C(=O)O)c2ccc3nsnc3c2)cc1`, the Kb is 3.16 nM in the test listed under Rattus norvegicus and 794 nM in the test listed under Oryctolagus cuniculus. The IC50 is 0.3 nM at Endothelin-1 receptor and 340 nM in test [1].
`COc1cc(C/C(C(=O)c2ccc3c(c2)CCO3)=C(/C(=O)O)c2ccc3nsnc3c2)cc(OC)c1OC`: the figures for the IC50 (at Endothelin-1 receptor; in test [1]) were 28 nM and 460 nM, respectively.
For `COc1ccc(C(=O)/C(Cc2ccc(SC)cc2)=C(\C(=O)O)c2ccc3nsnc3c2)cc1`, the 50% inhibitory concentration (IC50) at Endothelin-1 receptor was determined as 17 nM; in test [1], 3200 nM.
Consider `COc1ccc(C(=O)/C(Cc2cc(OC)c(OC)c(OC)c2)=C(\C(=O)O)c2ccc3nsnc3c2)cc1Cl`, for which the concentration for half-maximal inhibition (IC50) at Endothelin-1 receptor worked out at 1 nM; in test [1], 180 nM.
Take `COc1ccc(C(=O)/C(Cc2ccccc2)=C(\C(=O)O)c2ccc3c(c2)OCO3)cc1`: the IC50 on Endothelin-1 receptor worked out at 7.4 nM; in test [1], 4550 nM.
Regarding `COc1ccc(C(=O)/C(Cc2cccc(OC)c2)=C(\C(=O)O)c2ccc3nsnc3c2)cc1`, the results for the IC50 (on Endothelin-1 receptor; in test [1]) were 3.4 nM and 1000 nM, respectively.
For `COc1ccc(C(=O)/C(Cc2ccc(OC(C)(C)C)cc2)=C(\C(=O)O)c2ccc3nsnc3c2)cc1` the same measures were 580 nM and 1600 nM.
As to `COc1ccc(C(=O)/C(Cc2ccc3c(c2)OCO3)=C(\C(=O)O)c2ccc3nsnc3c2)cc1`, the IC50 on Endothelin-1 receptor amounted to 66 nM; in test [1] it was 1500 nM.
Regarding `CCCCN(CCCC)C(=O)CN1C[C@H](c2ccc3c(c2)OCO3)[C@@H](C(=O)O)[C@@H]1c1ccc(OC)cc1`, the Kb was 2.51 nM in the test filed under Rattus norvegicus and 794 nM in the test filed under Oryctolagus cuniculus.
As to `COc1ccc(C(=O)/C(Cc2cc(OC)c(OC)c(OC)c2)=C(\C(=O)O)c2ccc3c(c2)OCO3)cc1` [PD-156707 SODIUM], the Kb in the test listed under Rattus norvegicus is 25.1 nM; in the test listed under Oryctolagus cuniculus, more than 3160 nM. Besides, the IC50 at Endothelin-1 receptor was determined as 1.3 nM; in test [1], 340 nM.
